Results: ChEMBL document CHEMBL4706616, “Design, synthesis, and evaluation of substituted 2-acylamide-1,3-benzo[d]zole analogues as agents against MDR- and XDR-MTB” (Eur J Med Chem, 2021)
pIC50: −log10 of the molar value. In brackets after ≈: the same amount, converted by molar mass.

Assays:
[1] = system: Mycobacterium tuberculosis; test: Antitubercular activity against Mycobacterium tuberculosis H37Rv assessed as bacterial growth inhibition by MABA; format: functional
HEK293 = test: Cytotoxicity against human HEK293 cells assessed as reduction in cell viability incubated for 48 hrs by CCK8 assay; format: cell-based; details: HEK293, 48 h
[2] = Mean residence time in Sprague-Dawley rat at 40 mg/kg, po measured upto 8 hrs by LC-MS/MS analysis; format: ADME, organism-based; details: in vivo
Method in brief: (§1)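 Male SPF SD rats (180–220 g), fasted overnight, fed 4 h post-dose; single 40 mg/kg oral dose suspended in 5% DMSO/10% Solutol/85% water; n=3. Jugular blood at 0.25–8 h, plasma protein precipitated with MeOH containing internal standard, analysed by LC-MS/MS; AUC, Cmax, Tmax, MRT from plasma concentration data; mean ± SD.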

[3] = Selectivity index, ratio of IC50 for human HEK293 cells to MIC for Mycobacterium tuberculosis; format: toxicity; details: read-out: Selectivity Index
Method in brief: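 Ratio of HEK-293 IC50 (µM) to anti-Mtb MIC (µM).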

[4] = Cmax in Sprague-Dawley rat at 40 mg/kg, po measured upto 8 hrs by LC-MS/MS analysis; format: ADME, organism-based; set-up: route oral, dose 40 mg/kg, time <=8; details: in vivo; method in brief: as §1
[5] = AUC (0 to t) in Sprague-Dawley rat at 40 mg/kg, po measured upto 8 hrs by LC-MS/MS analysis; format: ADME, organism-based; set-up: route oral, dose 40 mg/kg, time <=8; details: in vivo; method in brief: as §1
[6] = Tmax in Sprague-Dawley rat at 40 mg/kg, po measured upto 8 hrs by LC-MS/MS analysis; format: ADME, organism-based; details: in vivo; method in brief: as §1
Staphylococcus aureus [7] = test: Antibacterial activity against methicillin-resistant Staphylococcus aureus ATCC 33591 assessed as bacterial growth inhibition incubated for 18 hrs by agar dilution method; format: functional
Enterococcus faecium = test: Antibacterial activity against vancomycin-resistant Enterococcus faecium ATCC 700221 assessed as bacterial growth inhibition incubated for 18 hrs by agar dilution method; format: functional
Klebsiella pneumoniae [8] = test: Antibacterial activity against ESBLs positive Klebsiella pneumoniae ATCC 700603 assessed as bacterial growth inhibition incubated for 18 hrs by agar dilution method; format: functional
Klebsiella pneumoniae [9] = test: Antibacterial activity against ESBLs negative Klebsiella pneumoniae 7 assessed as bacterial growth inhibition incubated for 18 hrs by agar dilution method; format: functional
Enterococcus faecalis = test: Antibacterial activity against Vancomycin-susceptible Enterococcus faecalis ATCC 29212 assessed as bacterial growth inhibition incubated for 18 hrs by agar dilution method; format: functional
[10] = system: Acinetobacter calcoaceticus; test: Antibacterial activity against Acinetobacter calcoaceticus ATCC 19606 assessed as bacterial growth inhibition incubated for 18 hrs by agar dilution method; format: functional
[11] = system: Staphylococcus epidermidis; test: Antibacterial activity against methicillin-sensitive Staphylococcus epidermidis ATCC 12228 assessed as bacterial growth inhibition incubated for 18 hrs by agar dilution method; format: functional
[12] = Acute toxicity in BALB/c mouse at 1000 mg/kg, po measured after 7 days; format: organism-based; details: in vivo, 168 h, time 7 day
Method in brief: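 SPF female BALB/c mice, 18–22 g, groups of six; single 1000 mg/kg oral gavage in 0.5% CMC-Na; housed at 20–24°C; surviving mice counted over the observation period (14 days per methods, 7 days per results text).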

Staphylococcus aureus [13] = test: Antibacterial activity against methicillin-sensitive Staphylococcus aureus ATCC 29213 assessed as bacterial growth inhibition incubated for 18 hrs by agar dilution method; format: functional
Escherichia coli = test: Antibacterial activity against ESBLs negative Escherichia coli ATCC 25922 assessed as bacterial growth inhibition incubated for 18 hrs by agar dilution method; format: functional
Pseudomonas aeruginosa = test: Antibacterial activity against Pseudomonas aeruginosa ATCC 27853 assessed as bacterial growth inhibition incubated for 18 hrs by agar dilution method; format: functional

Row | SMILES | MIC [1] | pIC50 (HEK293) | also measured
1 | O=C(Nc1nc2ccccc2o1)c1ccc(Cl)s1 | 14.3 µM (≈ 4 µg/mL) |  | 
2 | Cc1nnsc1C(=O)Nc1nc2cc(-c3cccnc3)ccc2o1 | 2.96 µM (≈ 0.999 µg/mL) | 4.26 | 
3 | Cc1nnsc1C(=O)Nc1nc2c(-c3ccccn3)cccc2o1 | 23.7 µM (≈ 8 µg/mL) |  | 
4 | Cc1nnsc1C(=O)Nc1nc2c(ccc3cccnc32)o1 | 103 µM (≈ 32 µg/mL) |  | 
5 | Cc1nnsc1C(=O)Nc1nc2ccc(Cl)cc2o1 | 0.42 µM (≈ 0.124 µg/mL) | 5.15 | 
6 | Cc1nnsc1C(=O)Nc1nc2cc(F)ccc2o1 | 0.45 µM (≈ 0.125 µg/mL) | 4.38 | 
7 | Cc1nnsc1C(=O)Nc1nc2c(Oc3ncccn3)cccc2o1 | 2.82 µM (≈ 0.999 µg/mL) | < 4.00 | MRT [2]: 4.12 h; selectivity ratio [3]: > 18; Cmax [4]: 6.93 ng/mL; AUC(0-t) at 8 h [5]: 38 ng·h/mL; Tmax [6]: 2.83 h
8 | Cc1nnsc1C(=O)Nc1nc2c(OCc3ccccn3)cccc2o1 | 5.44 µM (≈ 2 µg/mL) | 4.21 | 
9 | Cc1nnsc1C(=O)Nc1nc2cc(Br)ccc2o1 | 2.95 µM (≈ 1 µg/mL) | 4.35 | 
10 | COC(=O)c1ccc(-c2ccc3oc(NC(=O)c4snnc4C)nc3c2)cc1 | 1.27 µM (≈ 0.501 µg/mL) |  | 
11 | O=C(Nc1nc2ccccc2o1)c1ccco1 | 17.5 µM (≈ 4 µg/mL) | < 4.00 | 
12 | Cc1nnsc1C(=O)Nc1nc2cc(C(C)(C)C)ccc2o1 | 0.4 µM (≈ 0.127 µg/mL) | 5.17 | MRT [2]: 5.26 h; MIC (Staphylococcus aureus [7]): 6.32 µM (≈ 2 µg/mL); MIC (Enterococcus faecium): 12.6 µM (≈ 4 µg/mL); selectivity ratio [3]: 17; MIC (Klebsiella pneumoniae [8]): > 405 µM; Cmax [4]: 6840 ng/mL; MIC (Klebsiella pneumoniae [9]): > 405 µM; MIC (Enterococcus faecalis): 12.6 µM (≈ 4 µg/mL); MIC [10]: > 405 µM; MIC [11]: 6.32 µM (≈ 2 µg/mL); Activity [12]: Non-Toxic; MIC (Staphylococcus aureus [13]): 6.32 µM (≈ 2 µg/mL); AUC(0-t) at 8 h [5]: 24800 ng·h/mL; MIC (Escherichia coli): > 405 µM; Tmax [6]: ≥ 8 h; MIC (Pseudomonas aeruginosa): > 405 µM
13 | Cc1nnsc1C(=O)Nc1nc2cc(-c3ccccn3)ccc2o1 | 0.74 µM (≈ 0.25 µg/mL) | < 4.00 | MRT [2]: 5.59 h; MIC (Staphylococcus aureus [7]): 1.48 µM (≈ 0.499 µg/mL); MIC (Enterococcus faecium): 5.93 µM (≈ 2 µg/mL); selectivity ratio [3]: > 270; MIC (Klebsiella pneumoniae [8]): > 379 µM; Cmax [4]: 9050 ng/mL; MIC (Klebsiella pneumoniae [9]): > 379 µM; MIC (Enterococcus faecalis): 11.9 µM (≈ 4 µg/mL); MIC [10]: > 379 µM; MIC [11]: 2.96 µM (≈ 0.999 µg/mL); Activity [12]: Non-Toxic; MIC (Staphylococcus aureus [13]): 5.93 µM (≈ 2 µg/mL); AUC(0-t) at 8 h [5]: 27800 ng·h/mL; MIC (Escherichia coli): > 379 µM; Tmax [6]: ≥ 8 h; MIC (Pseudomonas aeruginosa): > 379 µM
14 | Cc1nnsc1C(=O)Nc1nc2cc(-c3cnn(C)c3)ccc2o1 | 1.47 µM (≈ 0.5 µg/mL) |  | 
15 | Cc1ccc2oc(NC(=O)c3snnc3C)nc2c1 | 1.82 µM (≈ 0.499 µg/mL) | 4.66 | 
16 | COC(=O)c1ccc2oc(NC(=O)c3snnc3C)nc2c1 | 3.14 µM (≈ 1 µg/mL) |  | 
17 | Cc1nnsc1C(=O)Nc1nc2cc(N3CCOCC3)ccc2o1 | 11.6 µM (≈ 4 µg/mL) | 4.74 | 

Row | SMILES | MIC [1] | pIC50 (HEK293) | also measured
18 | Cc1nnsc1C(=O)Nc1nc2ccccc2[nH]1 | 30.9 µM (≈ 8 µg/mL) | < 4.00 | 
19 | Cc1nnsc1C(=O)Nc1nc2c(ccc3ccccc32)o1 | 103 µM (≈ 32 µg/mL) | 4.09 | 
20 | Cc1nnsc1C(=O)Nc1nc2cc(Cl)ccc2o1 | 0.42 µM (≈ 0.124 µg/mL) | 5.18 | selectivity ratio [3]: 4; Activity [12]: Non-Toxic
21 | Cc1nnsc1C(=O)Nc1nc2c(Br)cccc2o1 | 1.47 µM (≈ 0.499 µg/mL) | 4.98 | 
22 | O=C(Nc1nc2ccccc2o1)c1cccs1 | 16.4 µM (≈ 4 µg/mL) | 4.09 | 
23 | Cc1nnsc1C(=O)Nc1nc2ccccc2s1 | 28.9 µM (≈ 8 µg/mL) | < 4.00 | 
24 | Cc1nnsc1C(=O)Nc1nc2ccccc2o1 | 0.48 µM (≈ 0.125 µg/mL) | 4.71 | 
25 | Cc1nnsc1C(=O)Nc1nc2cc(-c3ccncc3)ccc2o1 | 1.48 µM (≈ 0.499 µg/mL) |  | 
26 | Cc1nnsc1C(=O)Nc1nc2ncccc2o1 | 7.66 µM (≈ 2 µg/mL) | 4.82 | 
27 | Cc1nnsc1C(=O)Nc1nc2c(ccc3ncccc32)o1 | 103 µM (≈ 32 µg/mL) | 4.23 | 
28 | Cc1nnsc1C(=O)Nc1nc2ccc(C(C)(C)C)cc2o1 | 3.16 µM (≈ 1 µg/mL) | 5.62 | 
29 | O=C(Nc1nc2ccccc2o1)c1ccccc1 | 269 µM (≈ 64 µg/mL) | < 4.00 | 
30 | CC[C@@H](CO)NCCN[C@@H](CC)CO [ETHAMBUTOL] | < 2.45 µM |  | 
31 | NNC(=O)c1ccncc1 [ISONIAZID] | < 3.65 µM |  | 
32 | CO[C@H]1/C=C/O[C@@]2(C)Oc3c(C)c(O)c4c(O)c(c(/C=N/N5CCN(C)CC5)c(O)c4c3C2=O)NC(=O)/C(C)=C\C=C\[C@H](C)[C@H](O)[C@@H](C)[C@@H](O)[C@@H](C)[C@H](OC(C)=O)[C@@H]1C [RIFAMPIN] | < 0.61 µM |  | 
33 | CN[C@@H]1[C@H](O[C@H]2[C@H](O[C@H]3[C@H](O)[C@@H](O)[C@H](N=C(N)N)[C@@H](O)[C@@H]3N=C(N)N)O[C@@H](C)[C@]2(O)C=O)O[C@@H](CO)[C@H](O)[C@H]1O [STREPTOMYCIN] | < 0.69 µM |  | 
